High-throughput results: PubChem BioAssay, Broad Institute
The sample as a whole holds a higher share of hits than the screen did.
A1 apoptosis 2: blocks A1, raising caspase activity. MEF A1-2A-BIM cells, caspase-Glo luminescence, 3 h; percent of clofoctol response, DMSO zero. caspase activation, % (no concentration beside the values). 24,000 tested, under 10 active. AID 2465; in the data active means caspase activation above about 5.9%; inconclusive means no clear call, values can overlap the other calls; inactive means below about 2.2%
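System: mouse embryonic fibroblasts co-expressing A1 and BIM (A1-2A-BIM), primed for A1 dependence; amount: 2500 cells/well; doses: 50 nL pinned compound; schedule: cells settled overnight, compound exposure 3 h at 37 °C, 5% CO2; detection: Caspase-Glo 3/7 luminescence, 1 h at room temperature; read-out: Caspase-3/7 activation, seen as rise in luminescence signal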
INS-1E rescue: preserves ATP levels in cytokine-treated INS-1E cells; protection from cytokine-induced ATP loss, % at 10 µM; actives 0.1% (n = 20,000); INS-1E cytokine-induced death, ATP luminescence, 48 h; normalised: neutral wells 0, positive control 100; AID 488910;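 active means mean replicate protection from cytokine-induced ATP loss at least 50% and at least 75% of replicates each reaching 50%; inconclusive means meets only one of the two criteria, mean or replicate share; inactive means fails both the mean and replicate share criteria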
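Assay system: INS-1E rat cells / Quantity: 8000 cells per well / Medium: RPMI without phenol red, 5% FBS / Probe or stimulus: three-cytokine cocktail (IFN-γ, TNF-α, IL-1β) / Dosing: one compound concentration, pin transfer / Timing: 48 h co-treatment, 10 min post-lysis read / Technique: CellTiter-Glo luminescence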
T cruzi HTS: inhibitors of intracellular Trypanosoma cruzi; intracellular Trypanosoma cruzi in host cells, plate reader; activity score (inhibition), % at 5.01 µM; actives 4.9% (n = 22,000); AID 651903; in the data active means activity score above about 55%; inconclusive means no clear call, values can overlap the other calls;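 further: parasites and compound incubated about four days before reading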
Numbers stand for hits; . = inactive; ? = inconclusive; / = no result shown.

SMILES | A1 apoptosis 2 | INS-1E rescue | T cruzi HTS
C=CC[C@]1(C(=O)NCCN2CCOCC2)COC(c2ccc(OCCCO)cc2)=N1 | . | / | /
COc1ccc(NC(=O)Nc2cccc3c2O[C@H](CN(C)Cc2ccc(C(=O)Nc4ccccc4N)cc2)[C@@H](C)CN([C@H](C)CO)C3=O)cc1 | / | . | .
C[C@H]1CN([C@@H](C)CO)C(=O)c2cccc(N(C)C)c2O[C@@H]1CN(C)Cc1ccccc1 | . | . | .
COc1ccc(NC(=O)Nc2ccc3c(c2)C(=O)N([C@H](C)CO)C[C@H](C)[C@H](CN(C)C(=O)Nc2ccc(C(F)(F)F)cc2)OCCCC[C@H](C)O3)cc1 | . | / | /
C[C@@H]1CN([C@H](C)CO)C(=O)c2cccc(NC(=O)Nc3ccc(C(F)(F)F)cc3)c2O[C@@H]1CN(C)S(=O)(=O)c1ccc(Cl)cc1 | . | . | 63.3
Cc1ccc(S(=O)(=O)Nc2cccc3c2O[C@@H](CN(C)Cc2ccc(Oc4ccccc4)cc2)[C@@H](C)CN([C@H](C)CO)C3=O)cc1 | . | . | 64.6
COc1ccc(S(=O)(=O)Nc2ccc3c(c2)CC(=O)N([C@@H](C)CO)C[C@H](C)[C@@H](CN(C)S(=O)(=O)c2ccc(OC)cc2)O3)cc1 | . | . | .
C[C@@H]1CN([C@H](C)CO)C(=O)Cc2cc(NC(=O)Nc3ccccc3)ccc2O[C@@H]1CN(C)Cc1ccc(Cl)c(Cl)c1 | / | . | .
C[C@@H]1CCCCO[C@@H](CN(C)S(=O)(=O)c2cccs2)[C@@H](C)CN([C@H](C)CO)C(=O)c2cc(NC(=O)Nc3ccc(C(F)(F)F)cc3)ccc2O1 | . | . | 67
C[C@@H]1CN([C@@H](C)CO)C(=O)c2cccc(NC(=O)Nc3ccc(C(F)(F)F)cc3)c2O[C@@H]1CN(C)S(=O)(=O)c1ccc(Cl)cc1 | . | . | 70.1
O=C(NO)c1ccc(C(=O)N/N=C/c2ccc(Br)s2)cc1 | / | . | .
Cc1noc(C)c1S(=O)(=O)Nc1ccc2c(c1)C(=O)N([C@@H](C)CO)C[C@H](C)[C@H](CN(C)Cc1ccc(Cl)c(Cl)c1)O2 | . | . | 62
O=C(CCCCCC(=O)Nc1ccccc1O)N/N=C/C1=CCCCC1 | . | / | /
O=C(CCCCCCC(=O)Nc1ccccc1O)N/N=C/c1cccc(C(=O)O)c1 | . | . | .
C[C@H](CO)N1C[C@H](C)[C@H](CN(C)Cc2ccc(Cl)c(Cl)c2)Oc2ccc(NC(=O)Nc3ccc4c(c3)OCO4)cc2CC1=O | . | . | 80.0
C[C@@H]1CN([C@@H](C)CO)C(=O)Cc2cc(NC(=O)Cc3ccccc3)ccc2O[C@@H]1CN(C)Cc1ccccc1 | / | . | .
C[C@@H]1CN([C@H](C)CO)C(=O)Cc2cc(NC(=O)Cc3cn(C)c4ccccc34)ccc2O[C@H]1CN(C)Cc1ccc(C(F)(F)F)cc1 | . | . | 63.3
Cc1noc(C)c1S(=O)(=O)Nc1ccc2c(c1)CC(=O)N([C@@H](C)CO)C[C@H](C)[C@H](CN(C)Cc1ccccc1)O2 | . | . | .
C[C@@H](O)[C@@H](O)[C@@H](O)C/C=N/NC(=O)c1cccc(C(=O)NO)c1 | . | . | .
C=CCC/C=N/NC(=O)CCCCCCC(=O)Nc1ccccc1O | . | . | .
O=C(NO)c1ccc(C(=O)N/N=C/c2cc(Br)cs2)cc1 | / | . | .
C=C/C=C/[C@@H]1C(=C)CN([C@@H](Cc2ccc(N=[N+]=[N-])cc2)C(=O)OC)[C@H]1[C@@H](O)Cc1ccccc1 | . | / | /
C[C@H]1CN([C@@H](C)CO)C(=O)c2cc(NS(=O)(=O)c3ccc(Cl)cc3)ccc2O[C@H]1CN(C)Cc1ccc(C(=O)Nc2ccccc2N)cc1 | / | . | 73
COc1ccc(S(=O)(=O)Nc2cccc3c2O[C@H](CN(C)C(=O)Nc2ccc(F)cc2)[C@@H](C)CN([C@H](C)CO)C3=O)cc1 | / | . | .
C[C@H](CO)N1C[C@H](C)[C@H](CN(C)Cc2ccc(Cl)c(Cl)c2)Oc2ccc(NC(=O)Nc3ccccc3)cc2CC1=O | . | . | 74.8
SMILES | A1 apoptosis 2 | INS-1E rescue | T cruzi HTS
O=C(O)CCCCCC(=O)N/N=C/c1ccccc1Cl | . | . | .
C[C@H](CO)N1C[C@H](C)[C@@H](CN(C)Cc2ccc(-c3ccccc3)cc2)Oc2ccc(NC(=O)Nc3ccc(F)cc3)cc2CC1=O | . | / | /
O=C1O[C@H](c2ccccc2)[C@H](c2ccccc2)N2[C@H]1[C@@H](C(=O)NC[C@H](O)c1ccccc1)[C@]1(C(=O)Nc3ccccc31)[C@H]2c1ccccc1OCCO | . | / | /
C[C@@H]1CN([C@H](C)CO)C(=O)c2cccc(NC(=O)Nc3ccc(C(F)(F)F)cc3)c2O[C@H]1CN(C)C(=O)Nc1cccc2ccccc12 | . | . | .
C[C@@H]1CN([C@@H](C)CO)C(=O)c2cccc(NS(=O)(=O)c3cn(C)cn3)c2O[C@H]1CN(C)CC1CCCCC1 | / | . | 61.7
C[C@H](CO)N1C[C@H](C)[C@H](CN(C)CC2CCCCC2)Oc2ccc(NC(=O)Nc3ccc4c(c3)OCO4)cc2CC1=O | . | . | .
C[C@H]1CN([C@@H](C)CO)C(=O)c2cccc(NS(=O)(=O)c3ccc(Cl)cc3)c2O[C@H]1CN(C)Cc1ccc(-c2ccccc2)cc1 | / | . | 59.1
C[C@H](CO)N1C[C@H](C)[C@H](CN(C)C(=O)Nc2ccc(C(F)(F)F)cc2)Oc2c(NC(=O)c3ccc(-c4nccs4)cc3)cccc2C1=O | / | . | ?
C[C@@H]1CN([C@H](C)CO)C(=O)Cc2cc(NS(=O)(=O)c3ccc(Cl)cc3)ccc2O[C@H]1CN(C)Cc1ccc(Cl)c(Cl)c1 | / | . | 65
COc1ccc(NC(=O)Nc2cccc3c2O[C@H](CN(C)S(=O)(=O)c2ccc(OC)cc2)[C@@H](C)CN([C@H](C)CO)C3=O)cc1 | . | . | .
COc1ccc(NC(=O)Nc2cccc3c2O[C@H](CN(C)Cc2ccc(C(=O)Nc4ccccc4N)cc2)[C@H](C)CN([C@@H](C)CO)C3=O)cc1 | / | . | .
C[C@@H]1CN([C@@H](C)CO)C(=O)Cc2cc(NC(=O)Nc3ccc4c(c3)OCO4)ccc2O[C@H]1CN(C)Cc1ccc2c(c1)OCO2 | . | / | /
Cc1noc(C)c1S(=O)(=O)Nc1ccc2c(c1)C(=O)N([C@H](C)CO)C[C@H](C)[C@H](CN(C)C(=O)Nc1ccc3c(c1)OCO3)O2 | . | . | .
O=C(/C=C/c1ccc(OCCCc2ccccc2)cc1)NO | . | / | /
O=C(NN=C1CCCCCC1)c1ccccc1O | / | . | .
Cc1ccc(S(=O)(=O)N(C)C[C@@H]2Oc3c(NC(=O)Nc4ccc(C(F)(F)F)cc4)cccc3C(=O)N([C@@H](C)CO)C[C@@H]2C)cc1 | / | . | .
O=C1c2ccccc2C(=O)N1CC1CCN(Cc2cccc(OCCO)c2)CC1 | . | / | /
C[C@H](CO)N1C[C@H](C)[C@H](CN(C)S(=O)(=O)c2ccc(Cl)cc2)Oc2c(NC(=O)CCCCCC(=O)Nc3ccccc3N)cccc2C1=O | . | . | 74
O=C(N/N=C/c1cccc(B(O)O)c1)c1ccccc1O | . | . | .
COc1ccc(NC(=O)Nc2ccc3c(c2)CC(=O)N([C@H](C)CO)C[C@@H](C)[C@@H](CN(C)Cc2ccc(Cl)c(Cl)c2)O3)cc1 | . | . | 74
COc1ccc(NC(=O)Nc2ccc3c(c2)C(=O)N([C@H](C)CO)C[C@H](C)[C@H](CN(C)Cc2ccc(Cl)c(Cl)c2)O3)cc1 | . | . | .
C[C@@H]1CN([C@@H](C)CO)C(=O)c2cccc(NC(=O)Nc3ccc(F)cc3)c2O[C@@H]1CN(C)Cc1ccc(C(=O)Nc2ccccc2N)cc1 | . | . | 70
C[C@H](CO)N1C[C@H](C)[C@@H](CN(C)CC2CCCCC2)Oc2c(NS(=O)(=O)c3cn(C)cn3)cccc2C1=O | / | . | .
